Published values of several laboratories.
Each line is one published result; the experiments were not run side by side.
Oprd1: Delta-type opioid receptor (Oprd1, Rattus norvegicus, UniProt P33533)
CTSB: Cathepsin B (CTSB, Homo sapiens, UniProt P07858)
MAP4K1: Mitogen-activated protein kinase kinase kinase kinase 1 (MAP4K1, Homo sapiens, UniProt Q92918)

With `CCN(CC)CCCC[C@H](NC(=O)[C@H](CC(C)C)NC(=O)[C@H](C)NC(=O)[C@H](Cc1ccccc1)NC(=O)c1ccc(C(C)(C)C)cc1)C(=O)N[C@@H](CO)C(=O)OC` the remaining binding was 92.2% (5-hydroxytryptamine receptor 7 (HTR7, Homo sapiens, UniProt P34969); ligand displacement, radioligand; 10 µM).
The remaining binding of `CC[C@@H](C)[C@@H]1CN([C@H](Cc2ccc3ccccc3c2)CN2CCC[C@H]2CN2CCNC[C@@H]2CO)CCN1CCc1ccc(Cl)c(Cl)c1` is reported as 87.7% (Oprd1; ligand displacement, radioligand; 0.5 µM, 2 h, pH 7.5, cell membranes).
For `CC(C)C[C@H](NC(=O)[C@H]1O[C@@H]1C(=O)O)C(=O)NCCCCN=C(N)N`, the inhibition was 97% (CTSB; enzyme activity, inhibitor; 50 nM).
The remaining binding of `Oc1ccc(C[C@@H]2CN([C@H](Cc3ccc4ccccc4c3)CN3CCC[C@H]3CN3CCNC[C@@H]3Cc3ccc4ccccc4c3)CCN2CCC23CC4CC(CC(C4)C2)C3)cc1` is reported as 94.4% (Oprd1; ligand displacement, radioligand; 0.5 µM, 2 h, pH 7.5, cell membranes).
For `CC[C@H](NC(=O)OCc1ccccc1)C(=O)N[C@H](C(=O)N[C@@H](CC(C)C)C(=O)N(C)N(C#N)CCC(N)=O)C(C)(C)C`, the kon was 8400 M⁻¹ s⁻¹ (CTSB; enzyme activity, inhibitor).
For `N=C(N)c1ccc2cc(OC(=O)c3ccc(N=C(N)N)cc3)ccc2c1`, the inhibition was 13% (Dipeptidyl peptidase 9 (DPP9, Homo sapiens, UniProt Q86TI2); enzyme activity, inhibitor; 10 µM).
The remaining binding of `C[C@@H](O)[C@@H]1CN([C@H](Cc2ccc3ccccc3c2)CN2CCC[C@H]2CN2CCNC[C@@H]2Cc2ccc3ccccc3c2)CCN1CCC12CC3CC(CC(C3)C1)C2` is reported as 100% (Oprd1; ligand displacement, radioligand; 0.5 µM, 2 h, pH 7.5, cell membranes).
With `COc1ncccc1-c1cnn2ccc(N3CCN(C(=O)OC(C)C)CC3)nc12` the remaining binding was 60% (Serine/threonine-protein kinase TNNI3K (TNNI3K, Homo sapiens, UniProt Q59H18); binding, competition with immobilised ligand; 1 µM).
`Nc1ncc(-c2nc(N3CCOCC3)nc(N3CCOCC3)n2)c(C(F)F)n1` has a remaining binding of 100% (Cyclin-dependent kinase 8 (CDK8, Homo sapiens, UniProt P49336); binding, competition with immobilised ligand; 10 µM).
`Cc1nn(C)cc1-c1nc2c(N3CCN(Cc4ccc(Cl)cc4)CC3)c(Cl)cnc2[nH]1` has a remaining binding of 74% (MAP4K1; binding, competition with immobilised ligand; 1 µM).
`CC[C@@H](C)[C@@H]1CN([C@@H](CC2CCCCC2)CN2CCC[C@H]2CN2CCNC[C@@H]2CO)CCN1CCC12CC3CC(CC(C3)C1)C2` has a remaining binding of 90% (Oprd1; ligand displacement, radioligand; 0.5 µM, 2 h, pH 7.5, cell membranes).
The inhibition of `C#Cc1n[nH]c2c(-c3cn(C(C)c4ccccn4)c(=O)[nH]c3=O)cc(F)cc12` (stereo not shown) is reported as 6.2% (Cyclin-dependent kinase 8, with cyclin C (CDK8, Homo sapiens, UniProt P49336); enzyme activity, inhibitor; 1 µM).
The remaining binding of `C[C@@H](O)[C@@H]1CN([C@H](Cc2ccc3ccccc3c2)CN2CCC[C@H]2CN2CCNC[C@@H]2Cc2ccc3ccccc3c2)CCN1CCc1ccc(Cl)c(Cl)c1` is reported as 105% (Oprd1; ligand displacement, radioligand; 0.5 µM, 2 h, pH 7.5, cell membranes).
For `CN1CCN(c2ccc(Nc3nccc(-c4ccccc4)n3)cc2C(F)(F)F)CC1`, the remaining signal was 100% (Cyclin-dependent kinase 2 homolog (CRK2, Plasmodium falciparum, UniProt P61075); cell-free assay; 10 µM).
`C#Cc1n[nH]c2c(-c3cn([C@@H](C)c4ccccc4)c(=O)[nH]c3=O)cc(F)cc12` gave an inhibition of 2.7% (MAP4K1; enzyme activity, inhibitor; 0.1 µM).
With `CC(C)N1CCC[C@H]1CNC(=O)c1cn(C2CCCC2)c(=O)c2c1c1ccccc1n2C` the inhibition was 7% (Platelet-activating factor receptor (PTAFR, Homo sapiens, UniProt P25105); ligand displacement, radioligand; 10 µM).
